Measurements published in ChEMBL document CHEMBL4257503, “N-Acetyl-3-aminopyrazoles block the non-canonical NF-kB cascade by selectively inhibiting NIK” (Medchemcomm, 2018).

Experiments:
[1] = target: Serine/threonine-protein kinase B-raf (Homo sapiens, UniProt P15056); assay: Inhibition of wild-type B-RAF (unknown origin)
[2] = target: Homeodomain-interacting protein kinase 1 (Homo sapiens, UniProt Q86Z02); assay: Inhibition of HIPK1 (unknown origin)
[3] = Stability in human liver microsomes at 1 uM in absence of NADPH cofactor; assay type: ADME, microsome
[4] = target: T1, Inhibitor of nuclear factor kappa-B kinase subunit alpha (Homo sapiens, UniProt O15111); assay: Inhibition of recombinant full length human His-tagged IKKalpha expressed in baculovirus expression system using ERLLDDRHDSGLDSMKDEE peptide as substrate measured after 60 mins by ADP-Glo kinase assay
T1 sequence (O15111 whole entry): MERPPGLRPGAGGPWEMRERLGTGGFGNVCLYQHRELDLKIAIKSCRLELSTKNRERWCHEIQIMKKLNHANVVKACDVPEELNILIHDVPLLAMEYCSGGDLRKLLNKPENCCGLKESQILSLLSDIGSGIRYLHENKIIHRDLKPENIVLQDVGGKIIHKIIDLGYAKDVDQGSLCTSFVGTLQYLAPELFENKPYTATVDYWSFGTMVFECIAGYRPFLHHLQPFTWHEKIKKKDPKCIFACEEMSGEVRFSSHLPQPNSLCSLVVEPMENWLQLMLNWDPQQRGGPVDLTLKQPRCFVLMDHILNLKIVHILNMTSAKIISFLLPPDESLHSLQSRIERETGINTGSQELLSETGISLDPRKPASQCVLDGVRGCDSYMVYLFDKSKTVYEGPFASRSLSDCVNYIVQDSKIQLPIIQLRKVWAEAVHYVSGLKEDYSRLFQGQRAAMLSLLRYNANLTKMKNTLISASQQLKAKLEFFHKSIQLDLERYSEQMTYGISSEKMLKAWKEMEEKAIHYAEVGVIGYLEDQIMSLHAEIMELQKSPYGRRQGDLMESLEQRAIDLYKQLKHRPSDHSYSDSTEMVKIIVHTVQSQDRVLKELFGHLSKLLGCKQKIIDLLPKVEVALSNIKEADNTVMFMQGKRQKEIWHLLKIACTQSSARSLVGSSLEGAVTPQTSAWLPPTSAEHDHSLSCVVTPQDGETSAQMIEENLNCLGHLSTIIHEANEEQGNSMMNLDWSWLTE
Procedure, shortened: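 Recombinant human IKKα, peptide substrate 100 µM, enzyme 8 ng/µL, ATP 1 µM in Tris-HCl pH 7.5 buffer with MgCl2, MnCl2, DTT, Na3VO4, BSA; 25°C, 60 min; ADP-Glo luminescence. Ten concentrations 0.005–100 µM; IC50 by nonlinear regression; means ± SD of three independent experiments.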

[5] = target: T2, Inhibitor of nuclear factor kappa-B kinase subunit epsilon (Homo sapiens, UniProt Q14164); assay: Inhibition of recombinant human full-length N-terminal GST-fused/His6-tagged IKKepsilon (M1 to V716 residues) expressed in Sf9 insect cells using ERLLDDRHDSGLDSMKDEE peptide as substrate measured after 60 mins by ADP-Glo kinase assay
T2 sequence (Q14164 whole entry): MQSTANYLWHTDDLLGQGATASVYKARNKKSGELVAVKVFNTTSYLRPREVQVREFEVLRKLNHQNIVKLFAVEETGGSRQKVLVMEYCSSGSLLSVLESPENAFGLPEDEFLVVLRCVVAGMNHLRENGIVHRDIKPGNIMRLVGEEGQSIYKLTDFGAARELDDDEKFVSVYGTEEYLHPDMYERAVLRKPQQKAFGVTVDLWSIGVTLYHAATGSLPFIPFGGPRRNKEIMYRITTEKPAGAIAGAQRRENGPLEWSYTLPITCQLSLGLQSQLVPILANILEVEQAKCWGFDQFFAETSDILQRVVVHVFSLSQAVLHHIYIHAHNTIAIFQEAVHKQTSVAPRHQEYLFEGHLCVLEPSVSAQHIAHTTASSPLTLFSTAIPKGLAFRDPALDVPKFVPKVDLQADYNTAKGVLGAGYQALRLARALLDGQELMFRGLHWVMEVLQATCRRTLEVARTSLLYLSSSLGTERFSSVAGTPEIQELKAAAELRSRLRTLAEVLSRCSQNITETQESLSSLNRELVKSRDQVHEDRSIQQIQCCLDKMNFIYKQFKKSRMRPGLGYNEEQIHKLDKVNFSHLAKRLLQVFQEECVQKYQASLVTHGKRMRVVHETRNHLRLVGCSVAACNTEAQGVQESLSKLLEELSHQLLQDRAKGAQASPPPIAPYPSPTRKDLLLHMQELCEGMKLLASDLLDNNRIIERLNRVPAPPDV

[6] = Cytotoxicity against human MDA-MB-231 cells assessed as cell viability at 100 uM after 6 hrs by CellTiter Glo luminescent assay relative to control; assay type: cell-based; conditions: read-out: Activity
Procedure, shortened: (§1)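 Cells seeded at 5 x 10^3 per well and exposed for 6 h to the compound (10, 25, 50 or 100 µM) or to DMSO vehicle. Viability was read as intracellular ATP by CellTiter Glo luminescence.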

[7] = target: Maternal embryonic leucine zipper kinase (Homo sapiens, UniProt Q14680); assay: Inhibition of MELK (unknown origin)
[8] = target: Tyrosine-protein kinase SYK (Homo sapiens, UniProt P43405); assay: Inhibition of SYK (unknown origin)
[9] = target: Tyrosine-protein kinase receptor UFO (Homo sapiens, UniProt P30530); assay: Inhibition of AXL (unknown origin)
[10] = target: Mitogen-activated protein kinase kinase kinase 14 (Homo sapiens, UniProt Q99558); assay: Inhibition of recombinant human full-length N-terminal GST-fused/His6-tagged NIK (M1 to P947 residues) expressed in Sf9 insect cells using AKDVDQGSLCTSFVGTLQY peptide as substrate measured after 60 mins by ADP-Glo kinase assay
[11] = Cytotoxicity against human SKBR3 cells assessed as cell viability at 100 uM after 6 hrs by CellTiter Glo luminescent assay relative to control; assay type: cell-based, SK-BR-3; conditions: read-out: Activity; procedure, shortened: as §1
[12] = target: Glycogen synthase kinase-3 beta (Homo sapiens, UniProt P49841); assay: Inhibition of GSK3-beta (unknown origin)
[13] = target: Mitogen-activated protein kinase 1 (Homo sapiens, UniProt P28482); assay: Inhibition of ERK2 (unknown origin)
[14] = target: Serine/threonine-protein kinase pim-1 (Homo sapiens, UniProt P11309); assay: Inhibition of PIM1 (unknown origin)
[15] = target: Serine/threonine-protein kinase TAO2 (Homo sapiens, UniProt Q9UL54); assay: Inhibition of TAOK2 (unknown origin)
[16] = target: Mitogen-activated protein kinase kinase kinase 8 (Homo sapiens, UniProt P41279); assay: Inhibition of COT (unknown origin)
[17] = target: Serine/threonine-protein kinase PLK1 (Homo sapiens, UniProt P53350); assay: Inhibition of PLK1 (unknown origin)
[18] = target: Dual specificity mitogen-activated protein kinase kinase 1 (Homo sapiens, UniProt Q02750); assay: Inhibition of wild-type MEK1 (unknown origin)
[19] = target: Platelet-derived growth factor receptor alpha (Homo sapiens, UniProt P16234); assay: Inhibition of wild-type PDGFR-alpha (unknown origin)
[20] = target: Ephrin type-A receptor 6 (Homo sapiens, UniProt Q9UF33); assay: Inhibition of EPHA6 (unknown origin)

Sequence of Tyrosine-protein kinase receptor UFO (P30530 whole entry, the tested form may be a part): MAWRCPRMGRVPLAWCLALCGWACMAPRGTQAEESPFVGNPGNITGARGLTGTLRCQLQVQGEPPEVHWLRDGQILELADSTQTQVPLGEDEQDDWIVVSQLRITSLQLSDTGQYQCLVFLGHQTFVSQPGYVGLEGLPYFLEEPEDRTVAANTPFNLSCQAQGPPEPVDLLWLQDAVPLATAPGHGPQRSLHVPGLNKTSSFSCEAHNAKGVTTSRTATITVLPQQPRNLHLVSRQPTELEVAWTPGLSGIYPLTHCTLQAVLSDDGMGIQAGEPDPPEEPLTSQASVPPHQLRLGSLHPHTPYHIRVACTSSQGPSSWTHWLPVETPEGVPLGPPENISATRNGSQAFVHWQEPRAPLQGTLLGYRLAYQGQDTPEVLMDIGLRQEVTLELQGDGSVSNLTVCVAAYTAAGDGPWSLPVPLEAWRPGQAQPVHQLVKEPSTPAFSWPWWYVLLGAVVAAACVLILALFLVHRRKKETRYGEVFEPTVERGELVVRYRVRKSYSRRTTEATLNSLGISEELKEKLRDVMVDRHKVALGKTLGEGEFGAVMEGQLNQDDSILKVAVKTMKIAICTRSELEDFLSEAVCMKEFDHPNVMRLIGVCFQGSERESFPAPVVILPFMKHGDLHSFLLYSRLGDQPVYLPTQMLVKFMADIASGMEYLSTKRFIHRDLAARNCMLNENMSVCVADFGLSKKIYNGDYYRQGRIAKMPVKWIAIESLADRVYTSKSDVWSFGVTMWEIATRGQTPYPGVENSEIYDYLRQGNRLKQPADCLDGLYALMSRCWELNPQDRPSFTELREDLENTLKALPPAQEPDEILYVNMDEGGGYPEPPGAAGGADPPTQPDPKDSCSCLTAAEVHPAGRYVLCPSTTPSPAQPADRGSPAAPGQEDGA
Sequence of Glycogen synthase kinase-3 beta (P49841 whole entry): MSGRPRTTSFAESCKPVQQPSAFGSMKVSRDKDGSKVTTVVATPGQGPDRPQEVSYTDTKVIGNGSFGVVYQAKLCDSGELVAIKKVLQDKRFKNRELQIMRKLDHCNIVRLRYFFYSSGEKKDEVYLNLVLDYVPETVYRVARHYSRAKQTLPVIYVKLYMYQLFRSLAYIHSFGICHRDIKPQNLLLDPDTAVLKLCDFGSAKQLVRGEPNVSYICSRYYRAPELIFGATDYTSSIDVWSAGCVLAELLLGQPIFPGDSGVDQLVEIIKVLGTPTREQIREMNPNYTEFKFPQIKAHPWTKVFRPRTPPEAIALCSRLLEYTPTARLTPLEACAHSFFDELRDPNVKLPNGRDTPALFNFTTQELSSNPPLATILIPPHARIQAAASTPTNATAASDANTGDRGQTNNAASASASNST
Sequence of Dual specificity mitogen-activated protein kinase kinase 1 (Q02750 whole entry): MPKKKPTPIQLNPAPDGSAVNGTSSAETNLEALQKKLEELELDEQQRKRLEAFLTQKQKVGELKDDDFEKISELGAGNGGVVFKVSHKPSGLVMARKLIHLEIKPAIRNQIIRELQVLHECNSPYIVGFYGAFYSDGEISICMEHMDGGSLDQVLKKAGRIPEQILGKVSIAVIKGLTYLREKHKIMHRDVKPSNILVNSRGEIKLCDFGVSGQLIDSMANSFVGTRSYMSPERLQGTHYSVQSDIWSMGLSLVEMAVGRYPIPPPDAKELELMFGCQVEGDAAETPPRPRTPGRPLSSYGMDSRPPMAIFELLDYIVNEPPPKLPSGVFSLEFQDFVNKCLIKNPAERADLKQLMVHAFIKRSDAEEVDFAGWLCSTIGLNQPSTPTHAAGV
Sequence of Mitogen-activated protein kinase 1 (P28482 whole entry): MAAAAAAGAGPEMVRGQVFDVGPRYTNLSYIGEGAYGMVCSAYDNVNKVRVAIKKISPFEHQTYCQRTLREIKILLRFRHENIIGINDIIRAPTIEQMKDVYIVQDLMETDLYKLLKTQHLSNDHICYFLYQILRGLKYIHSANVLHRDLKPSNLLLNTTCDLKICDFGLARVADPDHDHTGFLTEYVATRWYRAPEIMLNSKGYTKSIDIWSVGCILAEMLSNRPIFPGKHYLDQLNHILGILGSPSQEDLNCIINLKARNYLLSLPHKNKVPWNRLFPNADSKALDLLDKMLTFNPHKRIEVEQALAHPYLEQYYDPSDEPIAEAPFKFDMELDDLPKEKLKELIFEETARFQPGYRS
Sequence of Mitogen-activated protein kinase kinase kinase 14 (Q99558 whole entry, the tested form may be a part): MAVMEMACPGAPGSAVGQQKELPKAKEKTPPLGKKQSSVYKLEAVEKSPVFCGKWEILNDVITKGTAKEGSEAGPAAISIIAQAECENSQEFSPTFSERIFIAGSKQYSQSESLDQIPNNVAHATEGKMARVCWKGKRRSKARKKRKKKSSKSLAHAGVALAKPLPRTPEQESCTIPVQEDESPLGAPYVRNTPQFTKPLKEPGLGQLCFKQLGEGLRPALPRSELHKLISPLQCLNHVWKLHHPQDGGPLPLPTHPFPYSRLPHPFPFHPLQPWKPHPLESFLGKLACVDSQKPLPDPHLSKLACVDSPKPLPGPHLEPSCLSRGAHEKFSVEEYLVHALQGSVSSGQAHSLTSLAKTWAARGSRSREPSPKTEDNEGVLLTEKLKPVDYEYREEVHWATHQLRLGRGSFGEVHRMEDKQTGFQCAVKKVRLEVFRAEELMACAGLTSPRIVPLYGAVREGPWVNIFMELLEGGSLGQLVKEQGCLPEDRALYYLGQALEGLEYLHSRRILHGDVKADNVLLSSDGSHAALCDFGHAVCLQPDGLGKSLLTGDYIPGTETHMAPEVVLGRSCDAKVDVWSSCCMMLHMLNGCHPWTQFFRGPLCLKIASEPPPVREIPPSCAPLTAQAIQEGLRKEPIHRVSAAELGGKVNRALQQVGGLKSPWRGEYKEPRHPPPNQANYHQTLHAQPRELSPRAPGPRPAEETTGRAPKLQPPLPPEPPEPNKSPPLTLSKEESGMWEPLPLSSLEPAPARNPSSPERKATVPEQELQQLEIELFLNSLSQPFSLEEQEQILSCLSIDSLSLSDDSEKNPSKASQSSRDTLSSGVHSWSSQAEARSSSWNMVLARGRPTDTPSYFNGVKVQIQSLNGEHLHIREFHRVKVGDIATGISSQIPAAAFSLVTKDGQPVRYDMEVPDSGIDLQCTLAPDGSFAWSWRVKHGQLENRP
Sequence of Mitogen-activated protein kinase kinase kinase 8 (P41279 whole entry): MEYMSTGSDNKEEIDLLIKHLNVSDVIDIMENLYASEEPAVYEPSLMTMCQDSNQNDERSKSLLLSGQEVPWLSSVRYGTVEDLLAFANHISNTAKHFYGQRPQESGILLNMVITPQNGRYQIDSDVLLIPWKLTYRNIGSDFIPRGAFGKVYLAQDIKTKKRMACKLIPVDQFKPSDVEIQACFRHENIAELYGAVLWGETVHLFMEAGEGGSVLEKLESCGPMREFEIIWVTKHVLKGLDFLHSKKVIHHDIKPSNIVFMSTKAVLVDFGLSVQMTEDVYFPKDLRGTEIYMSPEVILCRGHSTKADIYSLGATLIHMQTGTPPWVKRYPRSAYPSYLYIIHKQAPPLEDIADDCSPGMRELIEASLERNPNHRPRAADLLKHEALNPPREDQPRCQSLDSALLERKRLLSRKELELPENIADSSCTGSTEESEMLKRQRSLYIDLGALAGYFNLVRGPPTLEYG
Sequence of Serine/threonine-protein kinase pim-1 (P11309 whole entry): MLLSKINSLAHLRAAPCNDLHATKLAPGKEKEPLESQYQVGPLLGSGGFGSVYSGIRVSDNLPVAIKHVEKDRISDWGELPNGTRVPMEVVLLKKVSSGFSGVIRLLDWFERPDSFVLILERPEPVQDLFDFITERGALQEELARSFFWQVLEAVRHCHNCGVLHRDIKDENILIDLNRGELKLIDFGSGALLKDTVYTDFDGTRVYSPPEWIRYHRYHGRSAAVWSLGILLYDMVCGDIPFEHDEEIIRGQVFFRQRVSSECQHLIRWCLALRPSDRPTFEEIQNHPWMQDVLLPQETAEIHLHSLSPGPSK
Sequence of Platelet-derived growth factor receptor alpha (P16234 whole entry): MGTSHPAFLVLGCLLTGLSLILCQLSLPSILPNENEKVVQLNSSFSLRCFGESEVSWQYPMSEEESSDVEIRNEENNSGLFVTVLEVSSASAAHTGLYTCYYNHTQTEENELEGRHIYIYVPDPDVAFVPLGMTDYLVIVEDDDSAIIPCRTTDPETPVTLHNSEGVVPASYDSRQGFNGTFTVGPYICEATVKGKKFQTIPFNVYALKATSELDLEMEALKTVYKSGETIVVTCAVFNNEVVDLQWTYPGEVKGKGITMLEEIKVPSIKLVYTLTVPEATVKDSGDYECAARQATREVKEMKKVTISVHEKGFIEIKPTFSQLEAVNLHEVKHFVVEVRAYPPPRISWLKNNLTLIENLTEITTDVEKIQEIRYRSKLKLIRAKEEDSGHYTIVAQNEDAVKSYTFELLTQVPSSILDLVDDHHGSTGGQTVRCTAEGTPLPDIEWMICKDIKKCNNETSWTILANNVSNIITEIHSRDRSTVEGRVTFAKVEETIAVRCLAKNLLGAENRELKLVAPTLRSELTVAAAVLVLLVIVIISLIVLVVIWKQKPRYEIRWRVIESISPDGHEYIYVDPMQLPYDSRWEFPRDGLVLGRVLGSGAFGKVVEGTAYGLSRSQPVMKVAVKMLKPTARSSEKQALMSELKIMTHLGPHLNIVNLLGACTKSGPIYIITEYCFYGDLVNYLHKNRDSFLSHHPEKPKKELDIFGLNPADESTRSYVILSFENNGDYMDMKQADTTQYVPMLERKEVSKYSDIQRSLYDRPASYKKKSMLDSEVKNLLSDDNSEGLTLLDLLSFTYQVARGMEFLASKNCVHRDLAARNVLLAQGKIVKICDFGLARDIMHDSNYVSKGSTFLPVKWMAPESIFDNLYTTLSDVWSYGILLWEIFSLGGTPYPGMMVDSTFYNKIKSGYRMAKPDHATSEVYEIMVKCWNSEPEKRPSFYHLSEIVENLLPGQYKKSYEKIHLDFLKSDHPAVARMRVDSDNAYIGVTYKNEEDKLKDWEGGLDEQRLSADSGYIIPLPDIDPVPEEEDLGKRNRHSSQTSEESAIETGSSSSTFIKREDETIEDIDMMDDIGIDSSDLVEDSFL

IC50 [1]: > 100 µM | IC50 [2]: > 100 µM | Stability [3]: Unstable | IC50 [4]: > 100 µM | IC50 [5]: > 100 µM | IC50 [7]: > 100 µM | IC50 [8]: > 100 µM | IC50 [9]: > 100 µM | IC50 [10]: 8.4 µM | IC50 [12]: > 100 µM | IC50 [13]: > 100 µM | IC50 [14]: > 100 µM | IC50 [15]: > 100 µM | IC50 [16]: > 100 µM | IC50 [17]: > 100 µM | IC50 [18]: > 100 µM | IC50 [19]: > 100 µM | IC50 [20]: > 100 µM
Structure (SMILES): CC(=O)n1nc(C)c(-c2ccc(Cl)c(Cl)c2)c1N
viability at 6 h, 100 µM [6]: ≥ 80% | viability at 6 h, 100 µM [11]: ≥ 80%
